# Laboratory results reported in ChEMBL document CHEMBL4130549, “Synthesis and bioactivities study of new antibacterial peptide mimics: The dialkyl cationic amphiphiles” (Eur J Med Chem, 2018).
# Calls of active or inactive are those of the source. The calls are words filed in the database; no cut-off is given here.
# What was measured:
# [1] = tested on: Staphylococcus aureus; assay: Bactericidal activity against methicillin-resistant Staphylococcus aureus after 20 to 24 hrs by broth microdilution method; type: functional
# Summary of the method: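 For MBC, 20 µL from wells of the broth microdilution MIC plate showing little or no turbidity was plated on agar and incubated 20-24 h at 37 °C. MBC was the lowest concentration giving no colonies.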
# [2] = tested on: Enterobacteriaceae; assay: Antibacterial activity against NDM-1-producing Enterobacteriaceae isolate N7 after 16 to 20 hrs by broth microdilution method; type: functional
# Summary of the method: (§1)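 Broth microdilution per CLSI in cation-adjusted Mueller-Hinton broth; 4-6 h cultures (~10⁸ CFU/mL) diluted to ~10⁶ CFU/mL and mixed 1:1 with twofold dilutions of water-dissolved compound (256 to 0.5 µg/mL). Incubated 16-20 h at 37 °C; MIC read visually. Each concentration run in duplicate, whole experiment repeated at least twice. MRSA, KPC and NDM-1 strains were clinical isolates.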
# [3] = tested on: Staphylococcus aureus; assay: Antibacterial activity against methicillin-resistant Staphylococcus aureus isolate M8 after 16 to 20 hrs by broth microdilution method; type: functional
# Summary of the method: (§2)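 CLSI broth microdilution in cation-adjusted Mueller-Hinton broth. A 4-6 h culture was diluted to about 10⁶ CFU/mL and mixed 1:1 with twofold compound dilutions (256–0.5 µg/mL before mixing) prepared from aqueous stocks. Plates were incubated at 37 °C for 16-20 h. Each concentration was tested in duplicate, and the experiment was repeated at least twice.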
# [4] = tested on: Enterobacteriaceae; assay: Antibacterial activity against NDM-1-producing Enterobacteriaceae isolate N2 after 16 to 20 hrs by broth microdilution method; type: functional; summary of the method: as §1
# [5] = tested on: Staphylococcus aureus; assay: Induction of inner membrane permeabilization in Staphylococcus aureus ATCC 29213 at 20 ug/ml measured every 2 mins for 12 mins by propidium iodide staining based fluorescence assay; type: functional, organism-based
# Summary of the method: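 Mid-log cells (~10^8 CFU/mL) pre-incubated with propidium iodide (10 µM, 50 µL), 30 min for S. aureus and 40 min for E. coli. Fluorescence (ex 535/em 617 nm) read for 8 min, then compound added to 20 µg/mL final and monitored every 2 min for 12 min. Water-treated control.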
# [6] = tested on: Klebsiella pneumoniae; assay: Antibacterial activity against carbapenemase-producing Klebsiella pneumoniae isolate K5 after 16 to 20 hrs by broth microdilution method; type: functional; summary of the method: as §1
# [7] = tested on: Enterobacteriaceae; assay: Antibacterial activity against NDM-1-producing Enterobacteriaceae isolate N8 after 16 to 20 hrs by broth microdilution method; type: functional; summary of the method: as §1
# [8] = tested on: Staphylococcus aureus; assay: Antibacterial activity against methicillin-resistant Staphylococcus aureus isolate M7 after 16 to 20 hrs by broth microdilution method; type: functional; summary of the method: as §2
# [9] = tested on: Staphylococcus aureus; assay: Antibacterial activity against methicillin-resistant Staphylococcus aureus isolate M10 after 16 to 20 hrs by broth microdilution method; type: functional; summary of the method: as §2
# [10] = tested on: Staphylococcus aureus; assay: Antibacterial activity against methicillin-resistant Staphylococcus aureus isolate M4 after 16 to 20 hrs by broth microdilution method; type: functional; summary of the method: as §2
# [11] = tested on: Escherichia coli; assay: Induction of cytoplasmic membrane depolarization in Escherichia coli ATCC 25922 at 20 ug/ml measured every 2 mins for 12 mins by diSC35 staining based fluorescence assay; type: functional, organism-based
# Summary of the method: (§3)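 Mid-log cells (4–6 h) pelleted, washed and resuspended (~10^8 CFU/mL) in PBS for S. aureus, or in 5 mM HEPES, 5 mM glucose and 100 mM KCl (1:1:1) for E. coli. Preloaded with diSC35 (10 µM, 50 µL), 30 min for S. aureus and 40 min plus EDTA (200 µM, 50 µL) for E. coli. Baseline read 8 min (ex 622/em 670 nm), then compound added to 20 µg/mL final and read every 2 min for 12 min. Water control.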
# [12] = tested on: Enterobacteriaceae; assay: Antibacterial activity against NDM-1-producing Enterobacteriaceae isolate N10 after 16 to 20 hrs by broth microdilution method; type: functional; summary of the method: as §1
# [13] = tested on: Staphylococcus aureus; assay: Bactericidal activity against methicillin-resistant Staphylococcus aureus after 20 to 24 hrs in presence of 50% serum by broth microdilution method; type: functional, organism-based
# Summary of the method: (§4)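 MRSA at 10⁵ CFU/mL in 50% Mueller-Hinton broth plus 50% sheep serum, plasma or defibrinated whole blood. Serum and plasma were separated by centrifugation at 3,500 rpm for 10 min. Aqueous compound dilutions (512–4 µg/mL before mixing) were combined 1:3 with the suspension and incubated 20-24 h at 37 °C. Wells were plated on Mueller-Hinton agar for a further 20-24 h; MBC was taken as no colonies.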
# [14] = tested on: Klebsiella pneumoniae; assay: Antibacterial activity against carbapenemase-producing Klebsiella pneumoniae isolate K4 after 16 to 20 hrs by broth microdilution method; type: functional; summary of the method: as §1
# [15] = tested on: Enterobacteriaceae; assay: Antibacterial activity against NDM-1-producing Enterobacteriaceae isolate N5 after 16 to 20 hrs by broth microdilution method; type: functional; summary of the method: as §1
# [16] = tested on: Staphylococcus aureus; assay: Bactericidal activity against methicillin-resistant Staphylococcus aureus after 20 to 24 hrs in presence of 50% plasma by broth microdilution method; type: functional, organism-based; summary of the method: as §4
# [17] = tested on: Staphylococcus aureus; assay: Antibacterial activity against methicillin-resistant Staphylococcus aureus isolate M2 after 16 to 20 hrs by broth microdilution method; type: functional; summary of the method: as §2
# [18] = tested on: Escherichia coli; assay: Antibacterial activity against Escherichia coli ATCC 25922 after 16 to 20 hrs by broth microdilution method; type: functional; summary of the method: as §1
# [19] = tested on: Klebsiella pneumoniae; assay: Antibacterial activity against carbapenemase-producing Klebsiella pneumoniae isolate K6 after 16 to 20 hrs by broth microdilution method; type: functional; summary of the method: as §1
# [20] = tested on: Klebsiella pneumoniae; assay: Antibacterial activity against carbapenemase-producing Klebsiella pneumoniae isolate K10 after 16 to 20 hrs by broth microdilution method; type: functional; summary of the method: as §1
# [21] = tested on: Staphylococcus aureus; assay: Induction of cytoplasmic membrane depolarization in Staphylococcus aureus ATCC 29213 at 20 ug/ml measured every 2 mins for 12 mins by diSC35 staining based fluorescence assay; type: functional, organism-based; summary of the method: as §3
# [22] = tested on: Klebsiella pneumoniae; assay: Antibacterial activity against carbapenemase-producing Klebsiella pneumoniae isolate K9 after 16 to 20 hrs by broth microdilution method; type: functional; summary of the method: as §1
# [23] = tested on: Staphylococcus aureus; assay: Ratio of MBC for methicillin-resistant Staphylococcus aureus in presence of 50% serum to MBC for methicillin-resistant Staphylococcus aureus; type: functional; summary of the method: as §4
# [24] = tested on: Klebsiella pneumoniae; assay: Antibacterial activity against carbapenemase-producing Klebsiella pneumoniae isolate K8 after 16 to 20 hrs by broth microdilution method; type: functional; summary of the method: as §1
# [25] = tested on: Klebsiella pneumoniae; assay: Antibacterial activity against carbapenemase-producing Klebsiella pneumoniae isolate K1 after 16 to 20 hrs by broth microdilution method; type: functional; summary of the method: as §1
# [26] = tested on: Klebsiella pneumoniae; assay: Antibacterial activity against carbapenemase-producing Klebsiella pneumoniae after 16 to 20 hrs by broth microdilution method; type: functional; summary of the method: as §1
# [27] = tested on: Staphylococcus aureus; assay: Antibacterial activity against methicillin-resistant Staphylococcus aureus isolate M5 after 16 to 20 hrs by broth microdilution method; type: functional; summary of the method: as §2
# [28] = tested on: Enterobacteriaceae; assay: Antibacterial activity against NDM-1-producing Enterobacteriaceae isolate N1 after 16 to 20 hrs by broth microdilution method; type: functional; summary of the method: as §1
# [29] = tested on: Staphylococcus aureus; assay: Bactericidal activity against Staphylococcus aureus after 20 to 24 hrs using compounds preincubated with 50% plasma for 3 to 6 hrs by broth microdilution method
# [30] = tested on: Klebsiella pneumoniae; assay: Antibacterial activity against carbapenemase-producing Klebsiella pneumoniae isolate K3 after 16 to 20 hrs by broth microdilution method; type: functional; summary of the method: as §1
# [31] = tested on: Staphylococcus aureus; assay: Antibacterial activity against methicillin-resistant Staphylococcus aureus isolate M1 after 16 to 20 hrs by broth microdilution method; type: functional; summary of the method: as §2
# [32] = tested on: Klebsiella pneumoniae; assay: Antibacterial activity against carbapenemase-producing Klebsiella pneumoniae isolate K2 after 16 to 20 hrs by broth microdilution method; type: functional; summary of the method: as §1
Compound,MBC [1] [µg/mL],MIC [2] [µg/mL],MIC [3] [µg/mL],MIC [4] [µg/mL],Activity [5],MIC [6] [µg/mL],MIC [7] [µg/mL],MIC [8] [µg/mL],MIC [9] [µg/mL],MIC [10] [µg/mL],Activity [11],MIC [12] [µg/mL],Activity [13],MIC [14] [µg/mL],MIC [15] [µg/mL],Activity [16],MIC [17] [µg/mL],MIC [18] [µg/mL],MIC [19] [µg/mL],MIC [20] [µg/mL],other results
CCCCCCCCCCN(CCCCCCCCCC)C(=O)[C@@H](N)CCCCN.Cl.Cl,4 to 8,4,1,4,Active,4,4,1,1,2,Active,4,Active,4,4,Active,1,2,4,4,Activity [21]: Active; MIC [22]: 4 µg/mL; Ratio [23]: 1 - 2; MIC [24]: 2 µg/mL; MIC [25]: 4 µg/mL; MIC [26]: 2 µg/mL; MIC [27]: 2 µg/mL; MIC [28]: 4 µg/mL; MBC [29]: 16 µg/mL; MIC [30]: 4 µg/mL; MIC [31]: 1 µg/mL; MIC [32]: 4 µg/mL
CCCCCCCCCN(CCCCCCCCC)C(=O)[C@@H](N)CCCCN.Cl.Cl,4 to 8,2,1,2,Active,2,2,1,0.5,2,Active,4,Active,2,2,Active,1,2,2,2,Activity [21]: Active; MIC [22]: 2 µg/mL; Ratio [23]: 1 - 2; MIC [24]: 2 µg/mL; MIC [25]: 2 µg/mL; MIC [26]: 2 µg/mL; MIC [27]: 1 µg/mL; MIC [28]: 2 µg/mL; MBC [29]: 16 µg/mL; MIC [30]: 2 µg/mL; MIC [31]: 1 µg/mL; MIC [32]: 2 µg/mL
CCCCCCCCN(CCCCCCCC)C(=O)[C@@H](N)CCCCN.Cl.Cl,4 to 8,8,1,8,Active,2,8,0.5,0.5,1,Active,8,Active,2,4,Active,1,2,2,2,Activity [21]: Active; MIC [22]: 2 µg/mL; Ratio [23]: 1 - 2; MIC [24]: 1 µg/mL; MIC [25]: 2 µg/mL; MIC [26]: 1 µg/mL; MIC [27]: 1 µg/mL; MIC [28]: 8 µg/mL; MBC [29]: 16 µg/mL; MIC [30]: 2 µg/mL; MIC [31]: 1 µg/mL; MIC [32]: 2 µg/mL
